Compound activity from PubChem.
TDP2 inh – TDP2 (human) inhibition, absorbance primary screen | O95551 | recombinant TDP2, T5PNP hydrolysis, p-nitrophenol absorbance 415 nm | inhibition, % at 12.8 µM | 370,000 tested, 0.34% active | AID 720702;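 active = inhibition above the mean of all tested compounds plus 3 SD, set per campaign, cut at about 25% in these data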;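 note: 0% = DMSO with enzyme and 100% = buffer with substrate but no TDP2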
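Evaluation: % inhibition relative to enzyme-containing and enzyme-free wells. Material: recombinant human TDP2. Benchmarks: enzyme-free and DMSO wells. Timing: enzyme reaction with compound for 2 h at 37 °C. Compound dosing: 12.8 µM only. Measured by: p-Nitrophenol epi absorbance. Reagent: T5PNP substrate at 5 mM, a TopII-DNA adduct mimic. Replication: single well per compound.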
CTSL1 counter – counter-screen for PFM18AAP inhibitors: inhibitors of F. hepatica cathepsin L1; recombinant F. hepatica cathepsin L1, Z-Leu-Arg-MCA fluorescence; inhibition, % at 5.96 µM; AID 1906; 300,000 tested, 0.49% active;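 active = inhibition above the mean of all tested compounds plus 3 SD, set per screening campaign, cut at about 17% in these data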;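 note: 0% = plate median of test compound wells and 100% = 1 µM Z-Phe-Ala-diazomethylketone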
PAD4 FP inh – PAD4 (human) enzyme inhibition | Q9UM07 | recombinant PAD4, RCA probe fluorescence polarization | inhibition, % at 6.36 µM | 330,000 tested, 0.41% active;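 active = percent inhibition above a cutoff equal to the mean of all tested compounds plus 3 SD, cut at about 15% in these data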;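 note: 0% = PAD4 with RCA probe and DMSO and 100% = probe without PAD4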
PRMT1 inh – blocks human protein arginine methyltransferase 1. inhibition, % at 2.79 µM. Q99873. 370,000 tested, 1.3% active. recombinant PRMT1, activity-based probe fluorescence polarization. AID 652257;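 active = inhibition above about 21% made by adding two undisclosed values, limit read from the data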
Target sequence (Q99873 whole entry, looked up): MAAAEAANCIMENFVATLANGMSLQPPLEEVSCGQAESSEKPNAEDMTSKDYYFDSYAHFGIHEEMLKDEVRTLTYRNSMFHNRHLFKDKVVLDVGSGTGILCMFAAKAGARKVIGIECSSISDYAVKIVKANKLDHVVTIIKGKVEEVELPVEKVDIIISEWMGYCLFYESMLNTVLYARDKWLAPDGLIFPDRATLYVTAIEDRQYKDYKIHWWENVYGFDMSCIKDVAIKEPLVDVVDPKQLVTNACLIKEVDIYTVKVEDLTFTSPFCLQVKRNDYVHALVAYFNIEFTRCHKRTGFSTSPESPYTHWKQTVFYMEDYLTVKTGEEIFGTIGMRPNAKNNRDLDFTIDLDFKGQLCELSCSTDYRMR
GSTO1 inh – blocks human GSTO1 in RBBP9 counter-screen. P78417. recombinant GSTO1, activity-based probe fluorescence polarization. inhibition, % at 5.96 µM. 300,000 tested, 1.1% active;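 active = inhibition above the campaign mean inhibition plus 3 SD, cut at about 35% in these data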;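 note: 0% = GSTO1-1 with DMSO and 100% = wells lacking GSTO1-1 enzyme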
Target sequence (P78417 whole entry, looked up): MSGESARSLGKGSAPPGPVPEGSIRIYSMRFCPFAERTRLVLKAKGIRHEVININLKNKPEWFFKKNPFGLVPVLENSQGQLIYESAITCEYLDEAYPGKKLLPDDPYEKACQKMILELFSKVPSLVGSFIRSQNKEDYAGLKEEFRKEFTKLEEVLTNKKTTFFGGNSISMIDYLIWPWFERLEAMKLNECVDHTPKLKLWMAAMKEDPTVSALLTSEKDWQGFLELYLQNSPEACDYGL
GSTO1 inh conf – confirmation of human GSTO1 inhibitors; shares compounds with GSTO1 inh; recombinant GSTO1, probe fluorescence polarization; inhibition, % at 5.96 µM; 2,400 tested, 54% active;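 active = inhibition above the primary screen's cutoff, its mean inhibition plus 3 SD, cut at about 35% in these data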;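 note: loss of polarization as inhibitors block binding of rhodamine sulfonate ester activity probe; 0% = GSTO1 with DMSO and 100% = wells lacking GSTO1 enzyme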
GSTO1 recomb ABPP – inhibitors of recombinant human GSTO1; gel ABPP SE-Rh probe fluorescence; shares compounds with GSTO1 inh; inhibition, % at 1 µM; 130 tested, 30% active;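 active = inhibition of the enzyme GSTO1 above about 75%, limit read from the data; inactive = inhibition below that limit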
* hit, by the source's call; x = not tested or not shown. Only some compounds are listed: those with a hit (about 2.5% of all), similar ones and a draw of the others.

SMILES	TDP2 inh	CTSL1 counter	PAD4 FP inh	PRMT1 inh	GSTO1 inh	GSTO1 inh conf	others
O=C(OCC(=O)N1CCC(c2ccccc2)=N1)c1ccc([N+](=O)[O-])s1	11	7	-3	-2	58*	29
COc1cc2cc3c(N)c(C(=O)NCc4ccco4)sc3nc2cc1OC	x	3	-6	x	-17	x
CCOc1ccc(N=c2scc(-c3ccccc3)n2CCO)cc1	3	0	2	13	10	x
CCOC(=S)SCC(=O)Nc1nc(-c2ccc(Br)cc2)cs1	0	5	15	11	-7	x
COCc1cn(-c2ccc3c(c2)[C@@]2(CC(=O)N(C)C2c2ccccc2)C(=O)N3CC(C)C)nn1 (stereo partly specified)	-2	x	x	-5	x	x
NC1=NC(=O)/C(=C/c2cc(Br)c(O)c(Br)c2)S1	-2	2	-28	-4	41*	81*
Cc1cc(C)c(NC(=O)CN2C(=O)NC3(CCCCC3)C2=O)c(Cl)c1	x	-5	0	x	54*	33
CC(C)CCN(C)C1CCN(C(=O)Nc2ccc3c(c2)OCO3)CC1	-11	x	x	7	x	x
Cc1cc(C)n(/N=C\c2c(O)ccc3ccccc23)c(=O)c1C(N)=O	-6	7	-9	2	43*	6
COC(=O)CCC(=O)OC1(C)C(=O)C2=CN(C3CCCC3)C(c3ccc(OC)cc3)=CC2=C(Br)C1=O (stereo unspecified)	0	-4	-23	4	50*	30
Cc1ccc(N2C(=O)CC(n3ccnc3)C2=O)cc1C (stereo unspecified)	7	0	-3	2	-6	x
COc1ccc2nc3cccc(OC)c3nc2c1	2	19*	-1	8	57*	87*
CCOC(=O)Cc1nc(N2CCN(C(=O)C3CCCO3)CC2)c2c(C)c(C(=O)OCC)sc2n1 (stereo unspecified)	4	x	x	-11	x	x
C=CCOc1ccccc1CN(C(=O)CCl)c1ccc2c(c1)OCO2	2	1	-1	2	95*	86*	GSTO1 recomb ABPP=75*
COc1cccc2c(SCC(=O)N/N=C/c3ccc(O)c(O)c3)cc(C)nc12	-9	3	1	29*	62*	9
CCC(C)N(C(=O)Cn1nc(Cc2ccncc2)c2ccccc2c1=O)C(C)CC (stereo unspecified)	2	x	x	-2	x	x
Cc1ccc2c(c1)N(CCCC(=O)N(C)Cc1ccc(F)cc1)C(=O)CO2	-3	x	x	-3	x	x
C/C(=N\NC(=O)c1cc(O)ccc1O)c1cccc(NC(=O)c2ccc(Cl)cc2)c1	14	-1	-6	18	85*	19
Fc1ccc2nc(Nc3nc4cc5c(cc4s3)OCO5)sc2c1	5	-1	-4	-1	0	x
CCOC(=O)C1=C(SCC)c2cc3c(n2C1=O)CCCC3	5	6	5	1	38*	21
Cc1cc(C(=O)CN2C(=O)c3ccccc3S2(=O)=O)c(C)n1CC1CCCO1 (stereo unspecified)	6	1	6	4	73*	5
CC(C)NC1=C(Cl)C(=O)c2ccccc2C1=O	23	5	-15	0	65*	14
O=C(Cc1nnc(NC(=O)c2ccccc2)s1)N/N=C\c1ccc(O)c(O)c1	-7	8	-2	5	39*	30
Cc1cccc(C)c1NC(=O)c1nc(S(=O)(=O)Cc2ccccc2)ncc1Cl	15	-3	-2	16	-14	x
Cc1c(C=O)c(Cl)n(C)c(=O)c1C#N	39*	67*	27*	7	53*	84*
SMILES	TDP2 inh	CTSL1 counter	PAD4 FP inh	PRMT1 inh	GSTO1 inh	GSTO1 inh conf	others
Cc1ccc(N(Cc2cc(=O)[nH]c3ccccc23)C(=O)CCl)c(C)c1	-8	-2	4	3	64*	75*	GSTO1 recomb ABPP=27
Cc1ccc(C=C2C(Cl)=C(Cl)C(Cl)=C2Cl)cc1	x	-1	2	x	45*	15
Cc1ccc(-n2c(O)c(/C=N/Nc3ccc(S(=O)(=O)N4CCOCC4)cc3[N+](=O)[O-])c3ccccc3c2=O)c(C)c1	5	2	-6	2	38*	62*
COc1ccccc1/C=C1\SC(=O)N(CCC(=O)NNC(=O)c2ccccc2Cl)C1=O	-7	-1	0	-1	51*	4
CCOc1ccc(N(CCCCO)C(=S)NC(=O)c2ccc(C)c(Br)c2)cc1	5	4	-4	-5	47*	11
CC1=NN(c2ccccc2)C(=O)/C1=C/c1ccc[nH]1	-2	0	1	0	2	x
O=C(NN=C/C=C/c1ccco1)c1cc(-c2ccc(Cl)cc2)n[nH]1	-1	x	x	15	x	x
C#CCOCCOCCOCCNc1nc(N2CCN(C(=O)Cn3cc(CCCCN)nn3)CC2)nc(N2CCN(C(=O)[C@H](CCCCN)n3cc(CCCC)nn3)CC2)n1	-3	-1	-2	-1	60*	2
COc1ccc(N)cc1-n1c(C)ccc1C	-8	4	10	27*	45*	6
COc1ccc(NC(=O)CN(C)C(=O)c2cc3c(s2)CCCCC3)cc1	-6	1	3	5	-3	x
COc1cc2c(cc1OC)C(c1ccc(N(C)C)cc1)NCC2 (stereo unspecified)	6	-4	5	-1	0	x
CCOC(=O)NC1(NCC(C)C)Oc2ccccc2O1	-10	1	1	18	48*	3
COc1ccccc1NC(=O)OC1CCC12CCCCC2 (stereo unspecified)	1	x	x	1	x	x
CCC(C)CNC(=O)CN1C(=O)C2CCCCN2C(=O)c2ccccc21 (stereo unspecified)	-10	x	x	1	x	x
O=S1(=O)c2c(cccc2N2CCSCC2)Oc2ccccc2CN1Cc1cn(Cc2cccc(C(F)(F)F)c2)nn1	-1	x	x	5	x	x
NCCN1CCN(S(=O)(=O)c2ccc3c(c2)CCN3C(=O)C2CCC2)CC1	6	x	x	2	x	x
O=[N+]([O-])c1ccc(N(CC2CO2)S(=O)(=O)c2ccccc2)cc1 (stereo unspecified)	-4	4	3	5	85*	92*	GSTO1 recomb ABPP=53
CCOC(=O)c1sc(N(Cc2ccccc2)C(=O)CCl)nc1C	1	22*	5	22*	84*	92*
COCCCNC1=C(Cl)C(=O)c2ccccc2C1=O	22	4	-11	-2	48*	13
CC1CCN(C2=C(NS(=O)(=O)c3ccc(Br)cc3)C(=O)c3ccccc3C2=O)CC1	8	-4	-9	2	32	x
